A short description of the series: Toxicity liver stage against HepG2, at 10uM. Type of series: cell-based. The arrangement: test concentration 10 uM, cell line HepG2-A16-CD81EGFP. The following applies: human, HepG2-A16-CD81EGFP cells; read-out: INHIBITION
The procedure, abridged:
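Uninfected HepG2-A16-CD81EGFP cells, 3 × 10^3 per well, 1536-well, plated on prespotted compound at 10 μM final, parasite-free screening media added to match infected plates; puromycin 10 μM positive, DMSO 0.5% negative; run in parallel with 48 h PbLuc assay at 37 °C, 5% CO2; viability by CellTiter-Glo luminescence, normalized to controls.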
Turning to `Cn1cncc1-c1nnc([C@H]2CCN(CC(C)(C)C)C2)o1`, the cytotoxicity at 10 µM stood at 2.26%.

On to `N#CCCN(CC1CCCO1)C(=O)c1ccsc1` (stereo unspecified), for which the cytotoxicity at 10 µM is 0.325%.

Consider `O=C(Cn1ccc2ccc(F)cc21)NC[C@@H]1CCCN2CCCC[C@H]12`, for which the cytotoxicity at 10 µM was found to be 14%.

On to `CCN(CC)c1nc2ccsc2c(=O)n1CCC(=O)NC1CCCC1`, for which the cytotoxicity at 10 µM came to 7.19%.

For `Cc1ccc(S(=O)(=O)NCCOc2ccc3nnc(C)n3n2)s1`, the cytotoxicity at 10 µM is -6.26%.

Take `CCc1nn(-c2cc(Oc3cc(C)ccc3C)ncn2)c(N)c1C#N`: the cytotoxicity at 10 µM is 12.9%.

`CC(C)N1CCC2(CC1)NC(=O)c1cc(Br)ccc1-n1nnnc12`: the cytotoxicity at 10 µM turned out to be 9.26%.

With `Cc1nc2ccc(Cl)cn2c1CN1CCN(S(=O)(=O)N2CCCC2)CC1`, the cytotoxicity at 10 µM came to 16.6%.

Consider `Cc1csc(C(=O)N2CC[C@H](Oc3cccnc3C)[C@@H](O)CC2)c1`, for which the cytotoxicity at 10 µM is -10.7%.

For `O=S(=O)(Cc1cccc(Cl)c1)CC(O)Cn1cccn1` (stereo unspecified), the cytotoxicity at 10 µM was -12.5%.

For the molecule `c1cc2occc2c(N2CCCC(c3nncn3C3CC3)C2)n1` (stereo unspecified), the cytotoxicity at 10 µM is 1.97%.

Turning to `CC(C)(C)c1n[nH]c(C2CN(CCc3ccncc3)CCO2)n1` (stereo unspecified), the cytotoxicity at 10 µM is -12.3%.

With `O=c1ccncn1Cc1csc(C2CC2)n1`, the cytotoxicity at 10 µM was -0.572%.

In the case of `Cc1csc(C(C)(C)NCCOc2ccc(CC#N)cc2)n1`, the cytotoxicity at 10 µM was 1.74%.

For the molecule `Cc1nc(CN(C)S(=O)(=O)c2ccccc2Br)no1`, the cytotoxicity at 10 µM amounted to 6.2%.

`O=C(NCC1CCC2(CC1)OCCO2)c1ccncc1F`: the cytotoxicity at 10 µM came to 14.4%.

Take `CNC(=O)c1ccc(CNc2ccncc2Cl)cc1`: the cytotoxicity at 10 µM was found to be 17.7%.

Consider `CCc1nnc(C2Cc3ccccc3CN2Cc2cc(C)no2)o1` (stereo unspecified), for which the cytotoxicity at 10 µM is -7.4%.

As to `Cc1nnc(C(C)Nc2cccc(COCC(F)(F)C(F)F)c2)o1` (stereo unspecified), the cytotoxicity at 10 µM is -1.2%.

Turning to `COc1ncccc1NC(=O)N1CCCC(CNC(=O)OC(C)(C)C)C1` (stereo unspecified), the cytotoxicity at 10 µM is -1.71%.

For the molecule `Cc1cc(NC2CCc3ncnn3C2)n2ncnc2n1` (stereo unspecified), the cytotoxicity at 10 µM is -18.4%.

Take `O=C(NCc1ccco1)N1CCC(n2ccc(C(F)(F)F)n2)CC1`: the cytotoxicity at 10 µM is 12.2%.

As to `Cn1nc2c(cc1=O)CN(Cc1nc(N)c3ccccc3n1)CC2`, the cytotoxicity at 10 µM is -8.86%.

As to `O=C(NC1CC1)c1cc(NC(=O)N2CCSCC2)ccc1Cl`, the cytotoxicity at 10 µM was -22.5%.

On to `Cc1ncc(CN(C)C2CCCN(c3cccnn3)C2)s1` (stereo unspecified), for which the cytotoxicity at 10 µM amounted to 0.709%.

For `Cn1cnnc1-c1ccnc(NCc2ccccc2)c1`, the cytotoxicity at 10 µM was -4.98%.

Consider `CCN(C)S(=O)(=O)N(CC)Cc1cccc(-c2ccncc2)c1`, for which the cytotoxicity at 10 µM is -11.5%.

Consider `CC(=O)N1CCC(C(=O)NC(C)c2cccc(OC(F)F)c2)CC1` (stereo unspecified), for which the cytotoxicity at 10 µM is -8.2%.

Consider `CCS(=O)(=O)CC(=O)NCC1(c2c(F)cccc2F)CCCC1`, for which the cytotoxicity at 10 µM was -3.32%.

`O=C(NCCOc1ccc(C(F)(F)F)cn1)c1ccoc1`: the cytotoxicity at 10 µM was -10.1%.

As to `CCc1nc(C)ncc1C(=O)N1CC(C)CN(C)c2ccccc21` (stereo unspecified), the cytotoxicity at 10 µM was 10.7%.

Consider `O=C(Nc1ccc(Cn2cccn2)cc1)N1CCC(CO)CC1`, for which the cytotoxicity at 10 µM is 47.8%.

Turning to `Fc1ccc(NCc2ncc[nH]2)cc1Br`, the cytotoxicity at 10 µM is 3.76%.

On to `O=C(CN1CCOC(Cn2cccn2)C1)NC(C1CC1)C1CC1` (stereo unspecified), for which the cytotoxicity at 10 µM is -42.1%.

Regarding `CC(Cn1ccnc1)NC(=O)N(C)Cc1ccsc1` (stereo unspecified), the cytotoxicity at 10 µM is 2.69%.

Regarding `CCC(C)(COc1ncccc1Cl)NCC(=O)NCC(C)C` (stereo unspecified), the cytotoxicity at 10 µM is -2.86%.

For the molecule `CCc1nnc2n1CCN(Cc1nc3c(F)cccc3[nH]1)C2`, the cytotoxicity at 10 µM is -8.06%.

Regarding `Cc1ccc(-c2nc(CN(C)C3CCS(=O)(=O)C3)cs2)o1` (stereo unspecified), the cytotoxicity at 10 µM was -8.05%.

As for `COc1cc(N2CCC3(CC(=O)N(Cc4csc(C)n4)C3)C2)ncn1` (stereo unspecified), the cytotoxicity at 10 µM was -104%.

Turning to `O=C([C@@H]1CCO[C@@H]2CCN(CC3CC3)C[C@H]21)N1CCCC1`, the cytotoxicity at 10 µM was -103%.

On to `CCOCc1cnc2n1CCN(C(=O)c1ccccc1)C2C` (stereo unspecified), for which the cytotoxicity at 10 µM is -103%.

`CCOCc1cnc2n1CCN(C(=O)c1cn(C)c3ccccc13)C2C` (stereo unspecified): the cytotoxicity at 10 µM was -108%.

On to `O=C(NCc1cccnc1)N1CCn2c(Cn3cccn3)cnc2C1`, for which the cytotoxicity at 10 µM was -71.1%.

On to `Cc1noc(C)c1CN1C[C@@H]2COC[C@@H](C(=O)N3CCCO3)[C@@H]2C1`, for which the cytotoxicity at 10 µM is -69.9%.

On to `CN1CCN([C@H]2COC[C@@H]3CN(Cc4cccnc4)C[C@@H]32)CC1`, for which the cytotoxicity at 10 µM is -77.9%.

In the case of `COCC(=O)N1CCC2(CC1)CN(c1ncccn1)CCO2`, the cytotoxicity at 10 µM was -67.3%.

Take `Cc1cc(CN2CC[C@H]3C[C@@H](c4nccs4)O[C@@H]3C2)no1`: the cytotoxicity at 10 µM is -84.8%.

`COCC(=O)NCC[C@H]1CC(C)(C)Oc2ccccc21`: the cytotoxicity at 10 µM worked out at 3.3%.

With `COc1cccc(-c2ncc3c(n2)N(C)CCN(CCN(C)C)C3=O)c1`, the cytotoxicity at 10 µM was -12.2%.

As to `O=S(=O)(CCNCc1cc(O)c2cc(F)ccc2n1)N1CCCC1`, the cytotoxicity at 10 µM is -39.5%.

Consider `Cc1cnc(C)c(N2CCCC(CC3CC3)(C(=O)O)C2)n1` (stereo unspecified), for which the cytotoxicity at 10 µM was -6.09%.

Turning to `CC(C)O[C@H]1CN(C(=O)CCN2CCCCO2)C[C@@H]1O`, the cytotoxicity at 10 µM is -7.12%.

Take `Cc1nc(CN2CCCC(CCc3ccccc3F)C2)c[nH]1` (stereo unspecified): the cytotoxicity at 10 µM is -6.55%.

For the molecule `Cc1cccc(CN2CCN(c3ncnc4[nH]ccc34)CC2CCO)n1` (stereo unspecified), the cytotoxicity at 10 µM worked out at 10.8%.

Turning to `Cc1ccccc1-n1ncc(C(C)N)c1C` (stereo unspecified), the cytotoxicity at 10 µM was -8.23%.

On to `NC1CCCCN(Cc2cc(C3CCCCC3)no2)C1` (stereo unspecified), for which the cytotoxicity at 10 µM was -14.1%.

Take `Cc1n[nH]c(C)c1-c1cc(-c2cccc(O)c2)nc(N)c1C#N`: the cytotoxicity at 10 µM came to 26.9%.

Consider `O=C1CCCN1CCC1CCCCN1C(=O)c1ccc(SCCO)cc1` (stereo unspecified), for which the cytotoxicity at 10 µM was -43%.

Turning to `CCN(Cc1noc(CC(C)C)n1)Cc1ccccc1C(=O)O`, the cytotoxicity at 10 µM is -51.6%.

In the case of `CC(C)c1cc(NCc2csc(C(C)C)n2)nc(N)n1`, the cytotoxicity at 10 µM was 19.8%.

Turning to `CN(Cc1ccco1)c1ccc(C(=O)NCCCc2ccccn2)cn1`, the cytotoxicity at 10 µM was -55.8%.

In the case of `COc1ccc(C(=O)NCC2CCCN(C3CCOCC3)C2)c(O)c1` (stereo unspecified), the cytotoxicity at 10 µM worked out at 5.21%.

For the molecule `Cc1nc(C(=O)N2CCN(C(=O)N(C)C)[C@@H]3CS(=O)(=O)C[C@@H]32)cs1`, the cytotoxicity at 10 µM turned out to be 4.96%.

Regarding `O=S(=O)(c1ccc2c(c1)OCCO2)N1CCc2ccccc2C1`, the cytotoxicity at 10 µM is -5.52%.

On to `CC(C)N(C)C(=O)CN1C(=O)OC[C@@H]1c1ccccc1`, for which the cytotoxicity at 10 µM was -47.7%.

For `CSc1nccc(N2CCC(NCc3ccc4c(c3)OCO4)CC2)n1`, the cytotoxicity at 10 µM was -3.4%.

`CCn1cnc(NC(=O)N2CCC(c3ccc(Cl)cc3)C2)n1` (stereo unspecified): the cytotoxicity at 10 µM came out at 0.0451%.

As to `CN(CC1(CO)CCC1)c1nc2c(c(=O)[nH]1)Cc1ccccc1OC2`, the cytotoxicity at 10 µM was -17.2%.

Consider `COCCN1CC(C(=O)N(C)Cc2csc(C)n2)CC1=O` (stereo unspecified), for which the cytotoxicity at 10 µM came to 12.5%.

For `COc1ccc(CN2CCCC2)cc1Oc1cccc(C#N)n1`, the cytotoxicity at 10 µM amounted to 7.01%.

Turning to `COCCCN1CCN([C@@H]2c3ccccc3C3(CCNCC3)[C@H]2O)CC1`, the cytotoxicity at 10 µM is -4.86%.

Take `OC1CN(Cc2ccccc2)CCN(c2ccncc2)C1` (stereo unspecified): the cytotoxicity at 10 µM was -4.74%.

Turning to `O=C(c1ccc(S(=O)(=O)NCCc2ccncc2)cc1)N1CCCC1`, the cytotoxicity at 10 µM was determined as 1.67%.

`Cc1cc(C(F)(F)F)nc(CNC(=O)CCn2cccn2)n1`: the cytotoxicity at 10 µM was found to be 1.7%.

Consider `CCNc1ncc(CN2C[C@@H](C(=O)O)[C@H](C3CC3)C2)cn1`, for which the cytotoxicity at 10 µM was -46.1%.

For `CCOC(=O)C1(Cc2cccc(OC)c2)CCN(Cc2ncc[nH]2)CC1`, the cytotoxicity at 10 µM was -7.82%.

Regarding `CN1CC[C@H](c2ccccc2)[C@@H]2[C@H]1CCCCN2C(=O)c1cnccn1`, the cytotoxicity at 10 µM is -2.5%.

Take `CC(NC(=O)NCc1ccccc1)(C(=O)O)c1ccco1` (stereo unspecified): the cytotoxicity at 10 µM was -3.37%.

Consider `O=C(Cc1ccccc1Cl)N1CCN(CC(O)COCCO)CC1` (stereo unspecified), for which the cytotoxicity at 10 µM amounted to 5.51%.

Turning to `Cc1noc(C)c1CC(=O)N1CCCN(Cc2cscn2)CC1`, the cytotoxicity at 10 µM is 2.45%.

Regarding `Cc1nnc2n1CCN(CCOc1ccccc1C#N)C2`, the cytotoxicity at 10 µM was -4.53%.

As to `Cc1cn2nc(N3CCN(Cc4c(C)noc4C)CC3)sc2n1`, the cytotoxicity at 10 µM was -8.81%.

`c1cnn(CC2CCCN2c2ncnc3ccsc23)c1` (stereo unspecified): the cytotoxicity at 10 µM came out at 9.12%.

As to `O=C(NCCNc1ncccn1)N1CCN(Cc2cccnc2)CC1`, the cytotoxicity at 10 µM was -3.71%.

Take `CCn1cc(NC(=O)CN2CCC(Oc3ccc(F)cc3)CC2)c(C)n1`: the cytotoxicity at 10 µM came out at 9.25%.

Regarding `Cn1cc(N2CC[C@@H]3CN(Cc4ccncc4)C[C@H]3C2=O)cn1`, the cytotoxicity at 10 µM was -103%.

For the molecule `O=C(c1cscn1)N1CCc2c(COCC3CC3)cncc2C1`, the cytotoxicity at 10 µM was -105%.

In the case of `Cc1ccc(CN2CC[C@@H]3OCCN(Cc4ccncc4)[C@H]3CC2)s1`, the cytotoxicity at 10 µM came to 6.84%.

For `COc1ncc(C2(O)CCN(Cc3ccc(F)c(F)c3)CC2)c(OC)n1`, the cytotoxicity at 10 µM was -0.279%.

For the molecule `COc1ccc(C[C@H]2CN(Cc3ccoc3)CC[C@@H]2OC)cc1`, the cytotoxicity at 10 µM was determined as 2.51%.

As to `COCCN1CCC(c2nc3ccc(NC4CCC4)cn3n2)CC1`, the cytotoxicity at 10 µM was -119%.

For `CN1CCO[C@@H]2CN(C(=O)c3ccc4ncccc4c3)CC[C@@H]2C1`, the cytotoxicity at 10 µM is -112%.

In the case of `CNC(=O)c1cc2c(nc1N(C)C)CCN(c1ncc(C)cn1)CC2`, the cytotoxicity at 10 µM is -119%.

For the molecule `Cc1ccc(Nc2nccc(C3CCN(C(=O)CN)C3)n2)nc1` (stereo unspecified), the cytotoxicity at 10 µM is -18.5%.

For the molecule `CCN1CC2(CC1=O)CN(Cc1ccco1)CCN(C(=O)C(C)C)C2` (stereo unspecified), the cytotoxicity at 10 µM is -4.51%.

Regarding `O=C1CCCC2=Nc3nonc3NC(c3ccc(Cl)cc3Cl)C12` (stereo unspecified), the cytotoxicity at 10 µM was 5.24%.

For the origin of these results see ChEMBL document CHEMBL4513216, “Probing the Open Global Health Chemical Diversity Library for Multistage-Active Starting Points for Next-Generation Antimalarials” (ACS Infect Dis, 2020).
